Data published in PMC11704051 (Nature Communications, 2025).
Several values for one entry are separate records, joined by “and”; a condition that tells them apart may be missing. Equal values may be shown once.

What was measured:
mouse = mouse GLP toxicology study, non-tolerated doses; cited from earlier work
[1] = system: MTAP-deleted cancer cell lines; conditions: multiple MTAP-deleted cancer cell lines; cited from earlier work
[2] = system: patients with advanced malignancies; assay: Phase 1 trial: safety and tolerability; type: in vivo, human; conditions: for DLT: cycle 1; for Patients with any TRAE / TRAE Anemia / TRAE Blood bilirubin increased/hyperbilirubinemia / TRAE Diarrhea / TRAE Fatigue / TRAE Nausea / TRAE Rash (rash, rash macular, rash maculo-popular) / TRAE Thrombocytopenia /platelet count decrease: n = 40
Summary of the method: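 Monitoring covered AEs graded by NCI-CTCAE v4.03, SAEs, laboratory values, clinical examinations, vital signs, ECOG status, ophthalmology and ECG. DLTs were assessed over cycle 1 (28 days) of oral single-agent dosing (50–400 mg QD, 200 mg BID). Escalation used a two-parameter BLRM with EWOC: reference 650 mg total daily dose, target DLT interval [0.16, 0.33], <25% chance of excessive toxicity, increments ≤100%.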

OATP1B1 = conditions: known potential; cited from earlier work
SAM = assay: Plasma SAM concentration; type: in vivo, human
Summary of the method: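 Plasma SAM was quantified by LC-MS/MS. Baseline blood was drawn twice at screening and before the single oral dose on C0D-3. At steady state (C1D15) sampling was pre-dose and 0.5, 1, 2, 3, 4, 6, 8 and 24 h post-dose, with daily oral dosing at 50–400 mg QD or 200 mg BID. The read-out was percent change from baseline.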

UGT1A1 = conditions: known potential; cited from earlier work
methionine = assay: Plasma methionine concentration; type: in vivo, human; conditions: steady state (C1D15)
[3] = system: advanced solid tumors with homozygous deletion of CDKN2A/MTAP and/or loss of MTAP protein; assay: Phase 1 trial: antitumor activity by RECIST v1.1, treatment duration; type: in vivo, human
Summary of the method: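 Adults with advanced solid tumour or lymphoma (homozygous CDKN2A and/or MTAP deletion by local FISH or sequencing, and/or central MTAP IHC with ≤20% positive tumour cells) took test compound orally on an empty stomach. Dosing was 50–400 mg QD or 200 mg BID: a single dose on C0D-3, then daily from C1D1 in 28-day cycles until progression or toxicity. Local investigators scored response by RECIST v1.1 (Lugano for lymphoma).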

SDMA residues = assay: SDMA by IHC; type: in vivo, human; conditions: NSCLC patient, 50 mg QD
Summary of the method: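 Paired core-needle biopsies (archival or fresh) were taken at screening/baseline and at the end of cycle 1. Tissue was fixed in 10% […] buffered formalin and paraffin-embedded. H&E confirmed tumour content, and SDMA in tumour cells was scored by IHC as an H-score. Paired comparison used a two-sided Wilcoxon matched-pairs test.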

MTAP-null tumors = conditions: cited from earlier work
[4] = Plasma pharmacokinetics of AG-270/S095033; type: in vivo, human
[5] = system: MTAP-deleted urothelial cancer and lung cancer; conditions: cited from earlier work
[6] = monotherapy expansion, MTAP-deleted urothelial cancer and lung cancer

In the case of `COc1ccc(-c2c(Nc3ccccn3)[nH]c3c(C4=CCCCC4)c(-c4ccccc4)nn3c2=O)cc1` [AG-270/S095033], the Retinal finding (mouse) is given as “non-reversible retinal atrophy at non-tolerated doses”, the “Effect on cell proliferation” value [1] is given as “robust decrease in cell proliferation” and the “Patients with dose-limiting ≥grade 3 / acute liver injury” value ([2]; 200 mg BID) is given as “two patients”. The Severity of thrombocytopenia ([2]; 200 mg BID) was “Higher grade thrombocytopenia”, the DLT ([2]; 1 patient at 100 mg QD) was “Grade 2 hypersensitivity reaction” and the DLT ([2]; 1 patient at 150 mg QD) was “Grade 3 hyperbilirubinemia and Grade 3 maculo-papular rash”. For the same compound, the DLT ([2]; 1 patient at 200 mg QD) was “Grade 3 neutrophil count decreased”, the “Patients who experienced a TEAE of Grade ≥3” value ([2]; 40 patients) was 67.5% and the “Patients with AEs leading to permanent treatment discontinuation” value ([2]; 40 patients) was 5.0%. The “Patients with TRAEs of Grade ≥3” value ([2]; 40 patients) was 17.5%, the “Patients with at least one DLT during cycle 1” value ([2]; 40 patients) was 10% and the “Patients with fatal SAEs (none related to treatment)” value ([2]; 40 patients) was 5.0%. For the same compound, the “Patients with serious adverse events (SAEs) regardless of relationship” value ([2]; 40 patients) was 57.5%, the “Patients with worst post-baseline ECOG score of 2” value ([2]; 40 patients) was 20.0% and the “Patients with worst post-baseline ECOG score of 3” value ([2]; 40 patients) was 2.5%. For the same compound, the SAE abdominal pain ([2]; 40 patients) was 5.0%, the SAE liver injury ([2]; 40 patients) was 5.0% and the SAE pancreatitis ([2]; 40 patients) was 5.0%. For the same compound, the SAE sepsis ([2]; 40 patients) was 5.0%, the SAE tumor pain ([2]; 40 patients) was 5.0% and the “TEAE non-serious blurred vision (not related to treatment)” value ([2]; 40 patients) was 5%. The “TEAE non-serious supraventricular tachycardia” value ([2]; 40 patients) was 2.5%, the TEAE non-serious tachycardia ([2]; 40 patients) was 5% and the “TEAE optic disc hemorrhage (not related to treatment)” value ([2]; 40 patients) was 2.5%. For the same compound, the “TEAE retinal hemorrhage (not related to treatment)” value ([2]; 40 patients) was 2.5%, the “TEAE serious atrial fibrillation” value ([2]; 40 patients) was 2.5% and the “TEAE serious electrocardiogram T wave inversion” value ([2]; 40 patients) was 2.5%. For the same compound, the “TEAE serious sinus tachycardia” value ([2]; 40 patients) was 2.5%, the “TRAE blood bilirubin increase, any grade” value ([2]; 40 patients) was 15% and the “TRAE hyperbilirubinemia, any grade” value ([2]; 40 patients) was 12.5%. The “TRAE thrombocytopenia, any grade” value ([2]; 40 patients) was 10%, the “Patients with any TRAE” value ([2]; All Grades) was 28 n (%) and 28 (70.0) n (%) and the “TRAE Anemia” value ([2]; All Grades) was 4 n (%) and 4 (10.0) n (%). For the same compound, the “TRAE Blood bilirubin increased/hyperbilirubinemia” value ([2]; All Grades) was 10 n (%) and 10 (25.0) n (%), the “TRAE Diarrhea” value ([2]; All Grades) was 3 (7.5) n (%) and the “TRAE Fatigue” value ([2]; All Grades) was 10 n (%) and 10 (25.0) n (%). The “TRAE Nausea” value ([2]; All Grades) was 3 (7.5) n (%), the “TRAE Rash (rash, rash macular, rash maculo-popular)” value (shortened to “TRAE Rash”) ([2]; All Grades) was 6 (15.0) n (%) and the “TRAE Thrombocytopenia /platelet count decrease” value ([2]; All Grades) was 7 (17.5) n (%). For the same compound, the “Patients with any TRAE” value ([2]; Grade 1) was 10 (25.0) n (%), the “TRAE Anemia” value ([2]; Grade 1) was 1 (2.5) n (%) and the “TRAE Blood bilirubin increased/hyperbilirubinemia” value ([2]; Grade 1) was 1 (2.5) n (%). The “TRAE Diarrhea” value ([2]; Grade 1) was 2 (5.0) n (%), the “TRAE Fatigue” value ([2]; Grade 1) was 3 (7.5) n (%) and the “TRAE Nausea” value ([2]; Grade 1) was 3 (7.5) n (%). For the same compound, the “TRAE Rash” value ([2]; Grade 1) was 3 (7.5) n (%), the “TRAE Thrombocytopenia /platelet count decrease” value ([2]; Grade 1) was 2 (5.0) n (%) and the “Patients with any TRAE” value ([2]; Grade 2) was 11 (27.5) n (%). For the same compound, the “TRAE Anemia” value ([2]; Grade 2) was 2 (5.0) n (%), the “TRAE Blood bilirubin increased/hyperbilirubinemia” value ([2]; Grade 2) was 6 (15.0) n (%) and the “TRAE Diarrhea” value ([2]; Grade 2) was 1 (2.5) n (%). The “TRAE Fatigue” value ([2]; Grade 2) was 7 (17.5) n (%), the “TRAE Nausea” value ([2]; Grade 2) was 0 n (%) and the “TRAE Rash” value ([2]; Grade 2) was 1 (2.5) n (%). The “TRAE Thrombocytopenia /platelet count decrease” value ([2]; Grade 2) was 2 (5.0) n (%), the “Patients with any TRAE” value ([2]; Grade 3) was 6 (15.0) n (%) and the “TRAE Anemia” value ([2]; Grade 3) was 1 (2.5) n (%). The “TRAE Blood bilirubin increased/hyperbilirubinemia” value ([2]; Grade 3) was 4 (10.0) n (%), the “TRAE Diarrhea” value ([2]; Grade 3) was 0 n (%) and the “TRAE Fatigue” value ([2]; Grade 3) was 0 n (%). For the same compound, the “TRAE Nausea” value ([2]; Grade 3) was 0 n (%), the “TRAE Rash” value ([2]; Grade 3) was 2 (5.0) n (%) and the “TRAE Thrombocytopenia /platelet count decrease” value ([2]; Grade 3) was 3 (7.5) n (%). For the same compound, the “Patients with any TRAE” value ([2]; Grade 4) was 1 (2.5) n (%), the “TRAE Anemia” value ([2]; Grade 4) was 0 n (%) and the “TRAE Blood bilirubin increased/hyperbilirubinemia” value ([2]; Grade 4) was 0 n (%). For the same compound, the “TRAE Diarrhea” value ([2]; Grade 4) was 0 n (%), the “TRAE Fatigue” value ([2]; Grade 4) was 0 n (%) and the “TRAE Nausea” value ([2]; Grade 4) was 0 n (%). The “TRAE Rash” value ([2]; Grade 4) was 0 n (%), the “TRAE Thrombocytopenia /platelet count decrease” value ([2]; Grade 4) was 0 n (%) and the “Treatment-related increases in transaminases” value ([2]; between the 100 mg and 400 mg dose levels) was “Low grade (Grade 1–2)”. For the same compound, the Severity of thrombocytopenia ([2]; doses between 100 and 200 mg QD) was “largely Grade 1–2”, the “Effect on ECG parameters” value ([2]; in vivo) was “no discernable effect” and the “Time to resolution of erythematous rashes after stopping treatment” value ([2]; in vivo) was at most 1 week. The “Patients with PR interval >200 ms” value ([2]; maximum post-baseline value) was 10.0%, the “Patients with QRS duration >120 ms” value ([2]; maximum post-baseline value) was 7.5% and the “Patients with QT/QTc interval >450 ms” value ([2]; maximum post-baseline value) was 15.0%. The “Patients with QT/QTc interval increase from baseline >30 ms” value ([2]; maximum post-baseline value) was 10.0%, the “Patients with any TEAE” value ([2]; n=40) was 40 N (%) and the “TEAE Blood bilirubin increased” value ([2]; n=40) was 9 N (%). The “TEAE Decreased appetite” value ([2]; n=40) was 8 N (%), the “TEAE Diarrhoea” value ([2]; n=40) was 8 N (%) and the “TEAE Dyspnoea” value ([2]; n=40) was 8 N (%). The “TEAE Fatigue” value ([2]; n=40) was 17 N (%), the “TEAE Nausea” value ([2]; n=40) was 13 N (%) and the “≥ Grade 3 TEAE Bilirubin increased” value ([2]; n=40) was 4 N (%). For the same compound, the “Treatment-related clinically significant retinopathy” value ([2]; ophthalmologic examinations at screening and during treatment) was “No treatment-related events of clinically significant retinopathy were reported”, the “Maximum tolerated dose (MTD)” value ([2]; oral, 28-day cycles) was 200 mg QD and the “Increases in unconjugated bilirubin” value ([2]; patients, across doses) was “Asymptomatic, exposure-dependent and reversible increases in unconjugated bilirubin were observed starting at 100 mg QD”. For the same compound, the “Inhibition of hepatocyte transporter OATP1B1” value (OATP1B1) was “inhibit”, the “Mean reduction from baseline plasma SAM concentration” value (SAM; C1D15, 400 mg QD) was ~ 54% and the “Decrease of plasma SAM concentration from baseline, range across doses” value (SAM; C1D15, 50–200 mg QD and 200 mg BID) was 65–70%. For the same compound, the “Inhibition of UGT1A1” value (UGT1A1) was “inhibit”, the “Change in plasma methionine concentrations” value (methionine) was “increases in methionine concentrations in a drug exposure-dependent manner up to 200 mg QD” and the “Patients with SD for 4 months or longer” value ([3]; 40 patients) was 12.5%. For the same compound, the “Disease control rate (CR+PR+SD≥16 weeks)” value ([3]; 40 patients, 95%–CI 7.3, 32.8) was 17.5%, the “BOR Not evaluable (NE)” value ([3]; Total (n=40)) was 7 n (%) and the “BOR Partial response (PR)” value ([3]; Total (n=40)) was 2 n (%). For the same compound, the “Duration of partial response” value ([3]; patient, sex cord stromal cell cancer, 100 mg QD) was 28 months, the “SDMA reduction after 1 cycle of treatment” value (SDMA residues) was 39% and the “Effect on SAM levels” value (MTAP-null tumors; mice bearing MTAP-null tumors) was “reduce the levels of SAM in both plasma and tumor tissue”. The “Effect on tumor growth” value (MTAP-null tumors; mice bearing MTAP-null tumors) was “inhibit tumor growth in a dose- and drug exposure-dependent manner”, the “Reduction in plasma SAM concentration associated with maximum tumor growth inhibition” value (MTAP-null tumors; preclinical models) was 60–80% and the “Increase of plasma concentrations with dose” value ([4]; 50 mg to 200 mg) was “dose-proportional manner from 50 mg to 200 mg”. For the same compound, the “Exposure relative to dose” value ([4]; 400 mg QD) was “less than dose proportional”, the Cmax ([4]; human, plasma, oral, Geometric mean Cmax, range across the dosing cohorts, C1D15) was 1710 to 13600 ng/mL and the half-life ([4]; human, plasma, oral, Geometric mean accumulation-based (effective) half-life (T½eff), range, C1D15, 50 to 200 mg QD and 200 mg BID) was 43 to 99 h. The Tmax ([4]; human, plasma, oral, Median Tmax, range across the dosing cohorts, C1D15) was 1 to 6 h, the half-life ([4]; human, plasma, oral, Median terminal half-life (t½), range across the tested doses) was 16 to 38 h and the “Time at which steady-state was achieved (mean plasma trough concentrations)” value ([4]; most of the cohorts) was at most 15 days.
In the case of `Nc1nc(=O)n(-c2ccccc2Cl)c2nc(C(F)(F)F)ccc12` [IDE397], the “Patients achieving a PR” value ([5]; Phase 2 expansion, squamous NSCLC and bladder cancer) is listed as “two out of eight patients”, the Disease control rate [5, 6] is listed as ~ 94% and the Overall response rate [5, 6] is listed as ~ 39%. For the same compound, the “ctDNA molecular response rate” value [5, 6] was ~ 81%.
